In assay [1] the test system is MRC5. Kind of assay: Cytotoxicity on MRC-5 cells at 6.25 uM. In kind it is functional. Conditions: Homo sapiens. The essentials: (§1)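 MRC-5 human diploid embryonic lung cells seeded at 5 000/well, washed after 24 h, then given 2-fold drug dilutions (25, 12.5, 6.25, 3.13 µM) in RPMI + 5% FCS, final DMSO below 0.5%. Incubated 7 days at 37 °C, 5% CO2. MTT colorimetric read-out, scored as % reduction of absorbance at 540 nm versus untreated controls.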

Assay [2] deals with MRC5. In words: Cytotoxicity on MRC-5 cells at 25 uM. In kind it is functional. Conditions: Homo sapiens. The essentials:
as §1

The test system of assay [3] is Trypanosoma cruzi. In words: Percentage of activity against Trypanosoma cruzi at 1.56 uM. In kind it is functional. In short, it runs like this: (§2)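 Mouse peritoneal macrophages, 30 000/well, infected after 24 h with about 100 000 T. cruzi trypomastigotes per well plus 2-fold drug dilutions (12.5–1.56 µM). Incubated 4 days at 37 °C, 5% CO2. Methanol-fixed, Giemsa-stained and scored microscopically as % reduction of total parasite load (free trypomastigotes plus intracellular amastigotes) versus untreated controls.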

The test system of assay [4] is Trypanosoma brucei. Kind of assay: Percentage of activity against Trypanosoma brucei at 3.13 uM. It is filed as functional. In short, it runs like this:
(§3)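 Bloodstream-form T. brucei in HMI-9 medium, 10 000 parasites/well, exposed to 12.5, 6.25, 3.13 and 1.56 µM drug for 4 days. Read-out is % inhibition of parasite multiplication. Macrophage toxicity judged on mouse primary peritoneal macrophages.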

Assay [5] has as its system Leishmania infantum. In words: Percentage of activity against Leishmania infantum at 12.5 uM Concentration; Toxic upon mouse primary peritoneal macrophages. It is filed as functional, organism-based. The essentials:
(§4)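 Starch-stimulated mouse peritoneal macrophages, 30 000/well, infected after 24 h with spleen-derived L. infantum amastigotes (10:1) together with 2-fold drug dilutions (12.5–1.56 µM). Incubated 7 days at 37 °C, 5% CO2. Wright-stained slides scored microscopically as % reduction of total parasite load or of infected macrophages. Uninfected treated cultures judged microscopically for macrophage toxicity.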

Assay [6] deals with Trypanosoma brucei. In words: Percentage of activity against Trypanosoma brucei at 6.25 uM. In kind it is functional. In short, it runs like this:
as §3

Assay [7] has as its system Leishmania infantum. In words: Percentage of activity against Leishmania infantum 6.25 uM. It is filed as functional. In short, it runs like this: as §4
Assay [8] deals with MRC5. In words: Cytotoxicity on MRC-5 cells at 12.5 uM. It is filed as functional. Conditions: Homo sapiens. In short, it runs like this: as §1
Assay [9] has as its system Trypanosoma brucei. In words: Percentage of activity against Trypanosoma brucei at 12.5 uM. In kind it is functional. In short, it runs like this: as §3
The subject of assay [10] is Trypanosoma cruzi. In words: Percentage of activity against Trypanosoma cruzi at 6.25 uM Concentration. In kind it is functional. The essentials:
as §2

The subject of assay [11] is Trypanosoma brucei. Kind of assay: Percentage of activity against Trypanosoma brucei at 1.56 uM. It is filed as functional. In short, it runs like this:
as §3

The test system of assay [12] is Trypanosoma cruzi. Kind of assay: Percentage of activity against Trypanosoma cruzi at 12.5 uM; Toxic upon mouse primary peritoneal macrophages. It is filed as functional, organism-based. In short, it runs like this: as §2
Assay [13] deals with Leishmania infantum. In words: Percentage of activity against Leishmania infantum at 3.13 uM. In kind it is functional. In short, it runs like this: as §4
In assay [14] the test system is MRC5. Kind of assay: Cytotoxicity on MRC-5 cells at 3.13 uM. In kind it is functional. Conditions: Homo sapiens. In short, it runs like this: as §1
For the next assay, the system named is Plasmodium falciparum. In words: In vitro sensitivity for Plasmodium falciparum FcB1R. In kind it is functional, organism-based. In short, it runs like this:
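Asynchronous P. falciparum cultures in human erythrocytes (0.5% parasitemia, 1% haematocrit) exposed to serially diluted drug for 24 h at 37 °C. [3H]hypoxanthine (0.5 µCi/well) then added for a further 24 h. Uptake compared with drug-free controls on the same plate. IC50 taken from the concentration–response curve, averaged over independent experiments. DMSO ≤0.1%.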

The subject of assay [15] is Trypanosoma cruzi. Kind of assay: Percentage of activity against Trypanosoma cruzi at 3.13 uM. In kind it is functional. In short, it runs like this: as §2
Assay [16] has as its system Leishmania infantum. Kind of assay: Percentage of activity against Leishmania infantum at 1.56 uM. In kind it is functional. The essentials: as §4

Broadly, the IC50 is the concentration at which inhibition is half-maximal. A lower IC50 goes with greater potency in that assay. Compound `COc1ccc2nc3cc(Cl)ccc3c(NCCCN(CCCNc3c4ccc(Cl)cc4nc4ccc(OC)cc34)C(=O)C(CCCCNC(=O)OCC3c4ccccc4-c4ccccc43)NC(=O)OC(C)(C)C)c2c1` (stereo unspecified) registered a cytotoxicity at 6.25 µM with MRC5 [1] of 80%. The cytotoxicity at 25 µM in the assay on MRC5 [2] turned out to be 100%. The compound also returned a Parasite load reduction in the assay on Trypanosoma cruzi [3] of 0%. The same compound displayed a Parasite growth inhibition with Trypanosoma brucei [4] of 100%. The Cytotoxicity entry in the assay with Leishmania infantum [5] and with Trypanosoma cruzi [12] was “Toxic” each time. Also, the “Inhibition of parasite multiplication” value in the assay on Trypanosoma brucei [6] and in the assay on Trypanosoma brucei [9] was 100% throughout. The “Antileishmanial activity (% reduction of parasite load)” value is reported as 40% with Leishmania infantum [7] and 0% in the assay with Leishmania infantum [16]. Further, in the assay with MRC5 [8], the cytotoxicity at 12.5 µM was found to be 90%. Besides, the entries for the “Reduction of T. cruzi parasite load” value in the assay with Trypanosoma cruzi [10] and in the assay on Trypanosoma cruzi [15] were 80% and 20%, respectively. In addition, the “Percent inhibition of parasite multiplication” value (shortened to “Percent inhibition”) in the assay on Trypanosoma brucei [11] was found to be 100%. Further, the “Percent antileishmanial activity (reduction of parasite load)” value in the assay on Leishmania infantum [13] is on record as 0%. The compound also gave a cytotoxicity at 3.13 µM in the assay on MRC5 [14] of 20%. In the assay on Plasmodium falciparum, the IC50 was determined as 273 nM.
As for `COc1ccc2nc3cc(Cl)ccc3c(NCCCN(CCCNc3c4ccc(Cl)cc4nc4ccc(OC)cc34)C(=O)C(CNC(=O)OCC3c4ccccc4-c4ccccc43)NC(=O)OC(C)(C)C)c2c1` (stereo unspecified), in the assay on MRC5 [1], the cytotoxicity at 6.25 µM was 57%. This compound showed a cytotoxicity at 25 µM in the assay on MRC5 [2] of 68%. Also, in the assay on Trypanosoma cruzi [3], the Parasite load reduction worked out at 0%. Besides, the Parasite growth inhibition in the assay with Trypanosoma brucei [4] worked out at 100%. Further, the Cytotoxicity entry in the assay with Leishmania infantum [5] and with Trypanosoma cruzi [12] was “Toxic” throughout. Moreover, in the assay with Trypanosoma brucei [6], the “Inhibition of parasite multiplication” value was 100%. The “Antileishmanial activity (% reduction of parasite load)” value with Leishmania infantum [7] came out at 95%; in the assay on Leishmania infantum [16], 20%. This compound registered a cytotoxicity at 12.5 µM with MRC5 [8] of 60%. The “Reduction of T. cruzi parasite load” value in the assay on Trypanosoma cruzi [10] is listed as 90%; with Trypanosoma cruzi [15] it was 20%. The “Percent inhibition” value in the assay with Trypanosoma brucei [11] is 100%. In addition, in the assay on Leishmania infantum [13], the “Percent antileishmanial activity (reduction of parasite load)” value is on record as 70%. Besides, the cytotoxicity at 3.13 µM in the assay on MRC5 [14] is 55%. Besides, the IC50 in the assay on Plasmodium falciparum came out at 71 nM.
In the case of `COc1ccc2nc3cc(Cl)ccc3c(NCCCCCCCCNc3c4ccc(Cl)cc4nc4ccc(OC)cc34)c2c1`, the cytotoxicity at 6.25 µM with MRC5 [1] was found to be 100%. In the assay with MRC5 [2], this compound registered a cytotoxicity at 25 µM of 100%. The compound further returned a Parasite load reduction in the assay on Trypanosoma cruzi [3] of 70%. In the assay on Trypanosoma brucei [4], this compound showed a Parasite growth inhibition of 100%. In addition, the Cytotoxicity result with Leishmania infantum [5] and in the assay on Trypanosoma cruzi [12] was “Toxic” each time. Besides, the “Inhibition of parasite multiplication” value with Trypanosoma brucei [6] and in the assay with Trypanosoma brucei [9] was 100% throughout. The “Antileishmanial activity (% reduction of parasite load)” value in the assay with Leishmania infantum [7] is listed as 95%; in the assay with Leishmania infantum [16] it was 70%. Moreover, the cytotoxicity at 12.5 µM in the assay on MRC5 [8] is 100%. Also, the figures for the “Reduction of T. cruzi parasite load” value with Trypanosoma cruzi [10] and in the assay with Trypanosoma cruzi [15] were 98% and 90%, respectively. For the same compound, the “Percent inhibition” value in the assay with Trypanosoma brucei [11] is 100%. The “Percent antileishmanial activity (reduction of parasite load)” value in the assay on Leishmania infantum [13] was found to be 90%. The compound also returned a cytotoxicity at 3.13 µM in the assay on MRC5 [14] of 20%. In the assay with Plasmodium falciparum, the IC50 worked out at 19 nM.
As for `COc1ccc2nc3cc(Cl)ccc3c(NCCCN(CCCNc3c4ccc(Cl)cc4nc4ccc(OC)cc34)C(=O)C(CNC(=O)OC(C)(C)C)NC(=O)OC(C)(C)C)c2c1` (stereo unspecified), the cytotoxicity at 6.25 µM in the assay with MRC5 [1] amounted to 48%. Moreover, in the assay with MRC5 [2], the cytotoxicity at 25 µM stood at 70%. In the assay with Trypanosoma cruzi [3], this compound returned a Parasite load reduction of 0%. Moreover, in the assay on Trypanosoma brucei [4], the Parasite growth inhibition was found to be 100%. Moreover, the Cytotoxicity entry with Leishmania infantum [5] and in the assay with Trypanosoma cruzi [12] was “Toxic” each time. In addition, the “Inhibition of parasite multiplication” value in the assay with Trypanosoma brucei [6] was determined as 100%. The “Antileishmanial activity (% reduction of parasite load)” value with Leishmania infantum [7] was determined as 99%; in the assay with Leishmania infantum [16], 80%. In the assay on MRC5 [8], this compound yielded a cytotoxicity at 12.5 µM of 50%. The “Reduction of T. cruzi parasite load” value in the assay with Trypanosoma cruzi [10] was 80%; in the assay on Trypanosoma cruzi [15], 40%. The “Percent inhibition” value in the assay on Trypanosoma brucei [11] is on record as 100%. The “Percent antileishmanial activity (reduction of parasite load)” value in the assay on Leishmania infantum [13] came to 95%. Moreover, the cytotoxicity at 3.13 µM in the assay with MRC5 [14] turned out to be 43%. The compound also showed an IC50 in the assay with Plasmodium falciparum of 55 nM.

The values above are taken from ChEMBL document CHEMBL1133105, “Antimalarial, antitrypanosomal, and antileishmanial activities and cytotoxicity of bis(9-amino-6-chloro-2-methoxyacridines): influence of the linker” (J Med Chem, 2000).
